Results on 23 compounds are retold here after ChEMBL document CHEMBL5579858, “Design, synthesis, and structure-activity relationship studies of 6,7-dihydro-5H-pyrrolo[1,2-b][1,2,4]triazole derivatives as necroptosis inhibitors” (RSC Med Chem, 2024).

Usually AUC(0-t) stands for the area under the concentration-time curve up to a stated or last time point. Broadly, the Tmax is the time at which the peak concentration occurs. One may read the Cmax as the maximum level reached in the sampled fluid or tissue. What is called inhibition is the drop in the measured response relative to a control, in per cent. By IC50 is commonly meant the midpoint of a concentration-inhibition curve.

The structures appear in SMILES notation.

The nature of data set [1]: AUClast in Sprague-Dawley rat at 3 mg/kg, po by LC-MS/MS analysis. Type of data set: ADME, organism-based. The conditions noted are these: in vivo. Put shortly:
(§1)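 Male Sprague Dawley rats, N = 3. Single oral dose of 3 mg kg⁻¹ in DMSO/0.5% HMPC (5/95, v/v). Blood taken at 0.25, 0.5, 1, 2, 4, 8 and 24 h. Serum drug levels measured by LC-MS/MS. Parameters reported as means.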

Data set [2] in a line: Tmax in Sprague-Dawley rat at 3 mg/kg, po by LC-MS/MS analysis. Type of data set: ADME, organism-based. The settings on record: in vivo. Put shortly: as §1
Data set [3] deals with Hepa 1-6. The data set can be described thus: Anti-necroptotic activity in mouse Hepa1-6 cells assessed as inhibition of TNFalpha/BV6/Z-VAD-induced necroptosis by measuring necroptosis recovery at 10 nM measured after 24 hrs by CCK-8 assay relative to control. Format: functional. Further details: scale not given: the % may be the effect or the level left. In a few lines: (§2)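 Murine Hepa1-6 cells from ATCC, seeded at low density and incubated overnight. Z-VAD 10 μM added 1 h ahead. Necroptosis then induced with TNF-α 20 ng mL⁻¹ plus BV6 10 μM, together with compound, for 24 h. Viability read by CCK-8. Recovery is mean ± SD of at least two assays.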
For orientation: Tetrazolium dyes change colour on reduction, which living cells bring about.

Data set [4] is described as follows: Anti-necroptotic activity in human I2.1 cells assessed as inhibition of TNFalpha-induced necroptosis by measuring necroptosis recovery at 10 nM preincubated for 1 hr followed by TNFalpha addition and measured after 24 hrs by CCK-8 assay relative to control. Format: functional. Further details: scale not given: the % may be the effect or the level left. The conditions noted are these: time 25 hrs. In a few lines: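 Human I2.1 cells from ATCC, seeded at low density in growth medium and incubated overnight. Compound added first. After 1 h, stimulated with TNF-α 20 ng mL⁻¹ and incubated a further 24 h. Viability read by CCK-8. Recovery is mean ± SD of at least two assays.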

Data set [5] in a line: Cmax in Sprague-Dawley rat at 3 mg/kg, po by LC-MS/MS analysis. Format: ADME, organism-based. The settings on record: in vivo. In a few lines: as §1
The nature of data set [6]: Elimination half-life in Sprague-Dawley rat at 3 mg/kg, po by LC-MS/MS analysis. Format: ADME, organism-based. The conditions noted are these: in vivo, read-out: beta t1/2 (converted). Put shortly: as §1
Data set [7] concerns the target T1, Receptor-interacting serine/threonine-protein kinase 1 (Homo sapiens) (UniProt Q13546).
T1 sequence (whole entry): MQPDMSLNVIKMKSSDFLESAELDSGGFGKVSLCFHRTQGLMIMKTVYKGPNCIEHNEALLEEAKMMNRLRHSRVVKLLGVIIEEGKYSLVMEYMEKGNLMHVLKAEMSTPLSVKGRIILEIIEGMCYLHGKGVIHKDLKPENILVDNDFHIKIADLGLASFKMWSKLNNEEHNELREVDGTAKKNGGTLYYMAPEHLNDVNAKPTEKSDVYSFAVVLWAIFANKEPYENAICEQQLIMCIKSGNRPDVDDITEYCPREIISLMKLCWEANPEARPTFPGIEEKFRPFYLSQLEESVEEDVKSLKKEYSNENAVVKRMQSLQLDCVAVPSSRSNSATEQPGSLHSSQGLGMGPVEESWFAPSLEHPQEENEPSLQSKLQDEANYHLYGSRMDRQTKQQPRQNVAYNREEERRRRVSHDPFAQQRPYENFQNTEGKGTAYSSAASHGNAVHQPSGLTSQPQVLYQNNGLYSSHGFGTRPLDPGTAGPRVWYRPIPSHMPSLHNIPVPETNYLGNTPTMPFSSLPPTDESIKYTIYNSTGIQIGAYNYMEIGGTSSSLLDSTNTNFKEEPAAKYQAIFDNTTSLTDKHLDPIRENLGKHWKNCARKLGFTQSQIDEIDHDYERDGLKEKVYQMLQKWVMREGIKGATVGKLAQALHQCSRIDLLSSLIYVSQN
Kind of data set: Inhibition of recombinant human N-terminal GST-tagged RIPK1 (1 to 327 residues) expressed in baculovirus infected Sf9 insect cells at 1 uM using myelin basic protein as substrate by ADP-glo assay relative to control. In a few lines: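 RIPK1 kinase activity tested at 1 μM. Read-out is luminescence. Inhibition% = (DMSO-control specific signal − inhibitor specific signal)/DMSO-control specific signal × 100.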
A general note: In ADP-Glo the light output rises with the ADP produced.

Data set [8] relates to Hepa 1-6. The data set can be described thus: Anti-necroptotic activity in mouse Hepa1-6 cells assessed as inhibition of TNFalpha/BV6/Z-VAD-induced necroptosis by measuring necroptosis recovery at 100 nM measured after 24 hrs by CCK-8 assay relative to control. Format: functional. Further details: scale not given: the % may be the effect or the level left. Put shortly: as §2

In data set [9] the test system is Hepa 1-6. Kind of data set: Anti-necroptotic activity in mouse Hepa1-6 cells assessed as inhibition of TNFalpha/BV6/Z-VAD-induced necroptosis by measuring necroptosis recovery at 1 uM measured after 24 hrs by CCK-8 assay relative to control. Format: functional. Further details: scale not given: the % may be the effect or the level left. Put shortly: as §2
Another data set concerns HT-29. Kind of data set: Anti-necroptotic activity in human HT-29 cells assessed as inhibition of TNFalpha/Z-VAD-fmk/AT-406-induced necroptosis preincubated for 30 mins followed by TNFalpha/Z-VAD-fmk/AT-406 addition and measured after 16 to 20 hrs by CCK-8 assay. Format: functional, cell-based.

`Cc1ccc(OCCN2CCOCC2)cc1-c1ccnc(NC(=O)c2nc3n(n2)[C@H](c2ccccc2)C[C@@H]3F)c1` registered an area under the curve AUC(0-t) in data set [1] of 15.2 ng·h/mL. For the same compound, in [2], the time to peak (Tmax) was determined as 0.67 h. Also, the results for the Activity (in the data set on Hepa 1-6 [3]; in [4]) were 102.4% and 97.9%, respectively. Also, the highest level in data set [5] (Cmax) was 8.9 ng/mL. For the same compound, the half-life in data set [6] is 1.91 h. Besides, the inhibition in data set [7] worked out at 79.1%.

Turning to `Cc1ccc(OCCN2CCOCC2)cc1-c1ccnc(NC(=O)c2nc3n(n2)[C@@H](c2ccccc2)C[C@H]3F)c1`, the inhibition in data set [7] was below 0%.

For `Cc1ccc(OCCC2CCOCC2)cc1-c1ccnc(NC(=O)c2nc3n(n2)[C@@H](c2ccccc2)C[C@H]3F)c1`, the inhibition in data set [7] is below 0%.

For the compound `Cc1ccc(OCCCC(C)(C)O)cc1-c1ccnc(NC(=O)c2nc3n(n2)[C@@H](c2ccccc2)C[C@H]3F)c1` (relative stereo), the Activity came to 107.6% in the data set on Hepa 1-6 [8], 100.5% with Hepa 1-6 [3], 80.6% in data set [4] and 110% with Hepa 1-6 [9].

`CC(C)(O)CCCOc1ccc(Cl)c(-c2ccnc(NC(=O)c3nc4n(n3)C(c3ccccc3)CC4)c2)c1` (stereo not given): the Activity in data set [4] came out at 80.6%; with Hepa 1-6 [9] it was 2.9%.

Regarding `Cc1ccc(OCCCC(C)(C)O)cc1-c1ccnc(NC(=O)c2nc(Cc3ccccc3)n[nH]2)c1`, in the data set on HT-29, the IC50 was below 100 nM. Besides, the Activity in data set [4] was 90%; in the data set with Hepa 1-6 [9], below 0%.

Regarding `Cc1ccc(OCCCC(C)(C)O)cc1-c1ccnc(NC(=O)c2nc3n(n2)C(C2CCCCC2)CC3)c1` (stereo not given), in [4], the Activity came out at 61.2%.

Turning to `Cc1ccc(OCCCC(C)(C)O)cc1-c1ccnc(NC(=O)c2nc3n(n2)C(c2ccccc2F)CC3)c1` (stereo not given), the Activity in [4] is given as 62.7%.

In the case of `Cc1ccc(OCCCC(C)(C)O)cc1-c1ccnc(NC(=O)c2nc3n(n2)C(C2CCCC2)CC3)c1` (stereo not given), in [4], the Activity came to 73.2%.

On to `CC(C)(O)CCCOc1cccc(-c2ccnc(NC(=O)c3nc4n(n3)C(c3ccccc3)CC4)c2)c1` (stereo not given), for which the Activity was 86.1% in data set [4] and 2.2% with Hepa 1-6 [9].

On to `Cc1ccc(OCCCC(C)(C)O)cc1-c1cnnc(NC(=O)c2nc3n(n2)C(c2ccccc2)CC3)c1` (stereo not given), for which the Activity in [4] came out at 53.6%.

Take `Cc1ccc(OCC(C)(C)O)cc1-c1ccnc(NC(=O)c2nc3n(n2)C(c2ccccc2)CC3)c1` (stereo not given): the Activity in the data set on Hepa 1-6 [8] was 10.9%; in the data set with Hepa 1-6 [3], 3.8%; in data set [4] it was 98.2%; with Hepa 1-6 [9], 94.1%.

With `Cc1ccc(OCCC2CCOCC2)cc1-c1ccnc(NC(=O)c2nc3n(n2)[C@H](c2ccccc2)C[C@@H]3F)c1`, the figures for the Activity (with Hepa 1-6 [3]; in data set [4]) were 111.4% and 70.5%, respectively. In [7], the inhibition stood at 78.8%.

Turning to `Cc1ccc(OCCCC(C)(C)O)cc1-c1ccnc(NC(=O)c2nc3n(n2)C(c2ccc(F)cc2)CC3)c1` (stereo not given), the Activity in data set [4] is 60.1%.

`Cc1ccc(OCCCC(C)(C)O)cc1-c1ccnc(NC(=O)c2nc3n(n2)[C@H](c2ccccc2)C[C@H]3F)c1` (relative stereo): the Activity in the data set on Hepa 1-6 [8] came to 41.3%; in the data set on Hepa 1-6 [3], 6.3%; in data set [4], 98.9%; with Hepa 1-6 [9] it was 104.2%.

As to `COc1ccc(C)c(-c2ccnc(NC(=O)c3nc4n(n3)C(c3ccccc3)CC4)c2)c1` (stereo not given), the Activity in [4] is given as 73.7%.

As to `Cc1ccc(OCCCC(C)(C)O)cc1-c1cc(NC(=O)c2nc3n(n2)C(c2ccccc2)CC3)ncc1Cl` (stereo not given), in [4], the Activity was 56.2%.

As to `Cc1ccc(OCCCC(C)(C)O)cc1-c1cc(NC(=O)c2nc3n(n2)C(c2ccccc2)CC3)ncc1F` (stereo not given), in [4], the Activity came to 58.1%.

As to `Cc1ccc(OCCCC(C)(C)O)cc1-c1ccnc(NC(=O)c2nc3n(n2)C(c2cccc(F)c2)CC3)c1` (stereo not given), the Activity in data set [4] was 58.1%.

On to `Cc1ccc(OCCCC#N)cc1-c1ccnc(NC(=O)c2nc3n(n2)C(c2ccccc2)CC3)c1` (stereo not given), for which the Activity in data set [4] came out at 35.8%.

Regarding `Cc1ccc(OCCC2CCOCC2)cc1-c1ccnc(NC(=O)c2nc3n(n2)C(c2ccccc2)CC3)c1` (stereo not given), the Activity with Hepa 1-6 [8] was 10.7%; in the data set with Hepa 1-6 [3], 3.7%; in data set [4], 91.9%; in the data set with Hepa 1-6 [9], 96.6%.

Take `Cc1ccc(OCCCC(C)(C)O)cc1-c1cc(NC(=O)c2nc3n(n2)C(c2ccccc2)CC3)ncc1C` (stereo not given): in [4], the Activity came to 72.7%.

For `Cc1ccc(OCCCC(C)(C)O)cc1-c1ccnc(NC(=O)c2nc3n(n2)C(c2ccccc2)CC3)c1` (stereo not given), the Activity in the data set with Hepa 1-6 [8] is recorded as 26.1%; with Hepa 1-6 [3], 5.5%; in data set [4] it was 81.2%; in the data set on Hepa 1-6 [9], 86.6%.
